Active and inactive are the calls of the source. No cut-off for these calls is given here. Square brackets hold non-standard residues; d marks the D form. Peptide text beside a SMILES is read from it. * marks the point of attachment. Acetyl(2-naphthyloxy) = O=C(COc1ccc2ccccc2c1)*; Chg = N[C@H](C(=O)O)C1CCCCC1

Assay [1] deals with Growth/differentiation factor 8 (Homo sapiens) (UniProt O14793). Briefly: Inhibition of myostatin (unknown origin) expressed in HEK293 cells at 10 uM incubated for 4 hrs by dual luciferase reporter gene assay. The class given is cell-based. The procedure, abridged:
(§1)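 Luciferase reporter assay of myostatin inhibition in HEK293 cells. Peptides were prepared as 3 mM DMSO stocks, then tested at a single final concentration (10, 3 or 0.3 μM). Results are given as mean ± SD (n = 3).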

Assay [2] has as its system Mus musculus. Briefly: In vivo induction of muscular hypertrophy in mdx mouse assessed as hind limb strength at 30 nmol, im administered on 0 and 14 day and measured on day 42 by grip strength meter method (reference value: 4.41 +/- 0.31 Kg). The class given is functional.
Assay [3] deals with Mus musculus. Briefly: In vivo induction of muscular hypertrophy in mdx mouse assessed as increase in weight of TA muscles at 30 nmol, im administered on 0 and 14 day and measured on day 42 by relative to control. The format is functional.
For assay [4], the system named is Mus musculus. The assay is described as follows: In vivo induction of muscular hypertrophy in mdx mouse assessed as increase in muscle function at 30 nmol, im administered on 0 and 14 day and measured on day 42 by grip strength meter method relative to control. The format is functional.
Assay [5] concerns Mus musculus. The assay is described as follows: In vivo induction of muscular hypertrophy in im dosed C57BL/6 mouse assessed as increase in gastrocnemius muscle fiber size administered on 0 and 14 day and measured on day 42 by hematoxylin and eosin staining based assay. The class given is functional, organism-based.
For assay [6], the system named is Mus musculus. The assay is described as follows: In vivo induction of muscular hypertrophy in im dosed mdx mouse assessed as increase in gastrocnemius muscle fiber size administered on 0 and 14 day and measured on day 42 by hematoxylin and eosin staining based assay. The format is functional, organism-based. The gist of the method:
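Male mdx mice aged 5 weeks received intramuscular injections, with saline-injected controls. Gastrocnemius fiber size was assessed histologically by hematoxylin and eosin staining.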

Assay [7] deals with Growth/differentiation factor 8 (Homo sapiens) (UniProt O14793). The assay is described as follows: Inhibition of myostatin (unknown origin) expressed in HEK293 cells at 0.3 uM incubated for 4 hrs by dual luciferase reporter gene assay. The class given is cell-based. The procedure, abridged: as §1
Sequence of Growth/differentiation factor 8 (Homo sapiens) (O14793 267-375 limits assumed): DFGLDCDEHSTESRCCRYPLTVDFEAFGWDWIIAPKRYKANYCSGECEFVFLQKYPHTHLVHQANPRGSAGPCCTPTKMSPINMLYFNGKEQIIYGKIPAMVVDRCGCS

Regarding H-WYIEAIKIQILSKLRL-NH2, in assay [1], the inhibition result was “Active”.

H-SRIEAIKIQILSKLRL-NH2: the inhibition result in assay [1] is “inactive”.

Take `CC[C@H](C)[C@H](NC(=O)[C@H](CCC(N)=O)NC(=O)[C@@H](NC(=O)[C@H](CCCCN)NC(=O)[C@@H](NC(=O)[C@@H](Cc1c[nH]c2ccccc12)NC(=O)[C@H](CCCNC(=N)N)NC(=O)[C@@H](NC(=O)[C@H](Cc1ccc(O)cc1)NC(=O)[C@@H](N)Cc1c[nH]c2ccccc12)[C@@H](C)CC)[C@@H](C)CC)C1CCCCC1)C(=O)N[C@@H](Cc1c[nH]c2ccccc12)C(=O)N[C@@H](CO)C(=O)N[C@@H](CCCCN)C(=O)N[C@H](C(=O)N[C@@H](CCCNC(=N)N)C(=O)N[C@@H](CC(C)C)C(N)=O)C1CCCCC1`: the Activity in the assay on Mus musculus [2] was 5.92 kg/kg; with Mus musculus [3] it was 114%; with Mus musculus [4] it was 130%.

Take H-WYIRWIKIQIWSKLRL-NH2: the outcome with Mus musculus [5] and in the assay with Mus musculus [6] was Active. In addition, the inhibition entry in assay [7] was “Active”.

As for H-WYIRWIKIQFWSKLRL-NH2, the inhibition entry in assay [7] is “Active”.

Take H-SRIEWIKIQIISKLRL-NH2: the inhibition result in assay [1] is “Active”.

Regarding H-SRIEWIKIQIWSKLRL-NH2, the inhibition entry in assay [1] was “Active”.

With `CC[C@H](C)[C@H](NC(=O)[C@H](CCC(N)=O)NC(=O)[C@@H](NC(=O)[C@H](CCCCN)NC(=O)[C@@H](NC(=O)[C@H](Cc1c[nH]c2ccccc12)NC(=O)[C@H](CCCNC(=N)N)NC(=O)[C@@H](NC(=O)[C@H](Cc1ccc(O)cc1)NC(=O)[C@@H](N)Cc1c[nH]c2ccccc12)[C@@H](C)CC)[C@@H](C)CC)C1CCCCC1)C(=O)N[C@@H](Cc1c[nH]c2ccccc12)C(=O)N[C@@H](CO)C(=O)N[C@@H](CCCCN)C(=O)N[C@@H](CC(C)C)C(=O)N[C@@H](CCCNC(=N)N)C(=O)N[C@@H](CC(C)C)C(N)=O` (H-WYIRWIK[Chg]QIWSKLRL-NH2), the inhibition entry in assay [7] was “Active”.

For the compound H-WYFRWIKIQIWSKLRL-NH2, the inhibition result in assay [7] is “Active”.

Take `CC[C@H](C)[C@H](NC(=O)[C@H](CCC(N)=O)NC(=O)[C@@H](NC(=O)[C@H](CCCCN)NC(=O)[C@@H](NC(=O)[C@H](Cc1c[nH]c2ccccc12)NC(=O)[C@H](CCCNC(=N)N)NC(=O)[C@@H](NC(=O)[C@H](Cc1ccc(O)cc1)NC(=O)[C@@H](N)Cc1c[nH]c2ccccc12)[C@@H](C)CC)[C@@H](C)CC)[C@@H](C)CC)C(=O)N[C@@H](Cc1c[nH]c2ccccc12)C(=O)N[C@@H](CO)C(=O)N[C@@H](CCCCN)C(=O)N[C@H](C(=O)N[C@@H](CCCNC(=N)N)C(=O)N[C@@H](CC(C)C)C(N)=O)C1CCCCC1` (H-WYIRWIKIQIWSK[Chg]RL-NH2): the inhibition result in assay [7] was “Active”.

Turning to `CC[C@H](C)[C@H](NC(=O)[C@H](CCCNC(=N)N)NC(=O)[C@H](CO)NC(=O)[C@H](Cc1ccc(O)cc1)NC(=O)[C@H](CCCNC(=N)N)NC(=O)[C@@H](NC(=O)[C@H](CC(N)=O)NC(=O)[C@H](CCC(N)=O)NC(=O)[C@H](CCCNC(=N)N)NC(=O)COc1ccc2ccccc2c1)[C@@H](C)O)C(=O)N[C@@H](CCC(=O)O)C(=O)N[C@@H](Cc1c[nH]c2ccccc12)C(=O)N[C@H](C(=O)N[C@@H](CCCCN)C(=O)N[C@H](C(=O)N[C@@H](CCC(N)=O)C(=O)N[C@H](C(=O)N[C@H](C(=O)N[C@@H](CO)C(=O)N[C@@H](CCCCN)C(=O)N[C@@H](CC(C)C)C(=O)N[C@@H](CCCNC(=N)N)C(=O)N[C@@H](CC(C)C)C(N)=O)[C@@H](C)CC)[C@@H](C)CC)[C@@H](C)CC)[C@@H](C)CC` ({Acetyl(2-naphthyloxy)}-RQNTRYSRIEWIKIQIISKLRL-NH2), the outcome in the assay on Mus musculus [5] was Active.

For `CC[C@H](C)[C@H](NC(=O)[C@H](CCC(N)=O)NC(=O)[C@@H](NC(=O)[C@H](CCCCN)NC(=O)[C@@H](NC(=O)[C@H](Cc1c[nH]c2ccccc12)NC(=O)[C@H](CCCNC(=N)N)NC(=O)[C@@H](NC(=O)[C@H](Cc1ccc(O)cc1)NC(=O)[C@@H](N)Cc1c[nH]c2ccccc12)[C@@H](C)CC)[C@@H](C)CC)C1CCCCC1)C(=O)N[C@@H](Cc1c[nH]c2ccccc12)C(=O)N[C@@H](CO)C(=O)N[C@@H](CCCCN)C(=O)N[C@H](C(=O)N[C@@H](CCCNC(=N)N)C(=O)N[C@@H](CC(C)C)C(N)=O)C1CCCCC1`, the inhibition result in assay [7] is “Active”.

(Values after ChEMBL document CHEMBL4396903, “Chain-Shortened Myostatin Inhibitory Peptides Improve Grip Strength in Mice” (ACS Med Chem Lett, 2019).)
